MPTP block: inhibitors of mitochondrial permeability transition pore; isolated mouse mitochondria, Ca2+ swelling absorbance, 30 min; 1.4% of 360,000 active; inhibition, % at 10 µM; AID 602449;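 active means inhibition of 50% or more, scaled per plate between neutral and stimulator controls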
MT1-MMP act inh: inhibitors of human MT1-MMP activation; P50281; HT1080 RFP-PRO-GFP cells, GFP/RFP ratio fluorescence, overnight; percent of plate control window, DMSO zero; GFP/RFP ratio change, % at 20 µM; 0.061% of 360,000 active; AID 651647;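 active means GFP/RFP ratio change of at least 30% with cell ATP level not reduced by more than half and red fluorescence within 50% of control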
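Assay system: HT1080 RFP-PRO-GFP cells | Dosing: 20 µM single dose, 1% DMSO | Incubation: Cells overnight before dosing, compound overnight, 37 °C, 5% CO2 | Evaluation: GFP/RFP fluorescence ratio | Control set: DMSO-only wells and HT1080 RFP-L50D-GFP cell wells as references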
SKN-1 block: blocks SKN-1 activity in C. elegans; C. elegans VP596 Pgst-4::GFP/RFP ratio, acrylamide-induced, 24 h; inhibition, % at 21.8 µM; 0.49% of 360,000 active;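 active means interference check ratio from 0.5 to 1.5 plus GFP to RFP signal ratio inhibition reaching or exceeding a fixed threshold, cut at about 30% in these data, passing the limit was not always enough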
ATG4B inh: blocks human ATG4B protease cleavage of LC3 substrate. ATG4B cleavage of LC3-PLA2, NBD-HPC fluorescence, 1 h. inhibition, % at 8.33 µM. 0.51% of 340,000 active; in the data active means inhibition above about 40%
Target sequence (Q9Y4P1 whole entry, looked up): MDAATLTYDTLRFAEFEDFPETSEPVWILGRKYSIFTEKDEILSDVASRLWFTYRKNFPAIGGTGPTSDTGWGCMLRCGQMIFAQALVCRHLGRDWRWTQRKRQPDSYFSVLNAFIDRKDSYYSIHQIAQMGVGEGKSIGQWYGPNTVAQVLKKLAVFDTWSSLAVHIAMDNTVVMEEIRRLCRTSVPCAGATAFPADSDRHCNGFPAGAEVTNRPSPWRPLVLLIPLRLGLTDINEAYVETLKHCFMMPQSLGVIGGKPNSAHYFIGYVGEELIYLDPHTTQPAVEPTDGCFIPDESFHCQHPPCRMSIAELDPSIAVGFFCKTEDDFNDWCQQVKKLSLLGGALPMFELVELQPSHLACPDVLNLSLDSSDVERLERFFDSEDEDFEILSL
Rh123 counter: Rhodamine 123 counter-screen of mitochondrial pore hits; shares compounds with MPTP block; isolated mitochondria, membrane potential, Rhodamine 123 fluorescence; inhibition, % at 10 µM; 78% of 5,000 active; AID 624504; in the data active means inhibition above about 22%
MPTP swell DR: MPTP inhibition, dose response swelling confirmation | shares compounds with MPTP block | isolated mitochondria swelling, absorbance | IC50, µM | 58% of 780 active; in the data active means IC50 below about 20 µM
MPTP cs DR: active in counter-screen for permeability transition pore inhibitors; shares compounds with MPTP block; isolated mitochondria counterscreen, fluorescence read-out; IC50, µM; 49% of 780 active; AID 651564; in the data active means IC50 below about 80 µM
A number is an active result. An excerpt weighted towards active compounds, which were near 2.3% of everything screened.

`O=C(NCc1csc2ccc(Cl)cc12)Nc1ccccc1` gave MPTP block 85, MT1-MMP act inh inactive, SKN-1 block inactive, ATG4B inh inactive and Rh123 counter 75.
`O=C(Nc1ccc(F)cc1)N[C@H]1CC[C@H](CCNS(=O)(=O)c2cccc(Cl)c2)O[C@@H]1CO` gave MPTP block inactive, MT1-MMP act inh inactive and SKN-1 block inactive.
For CCCOc1ccc(C(=O)NC(=S)NNC(=O)c2c(-c3ccccc3)noc2C)cc1 the results were MPTP block 69, MT1-MMP act inh inactive, SKN-1 block inactive, ATG4B inh inactive and Rh123 counter inactive.
For CCOc1cc(C(=O)Nc2ccc(F)cc2)cc(Br)c1OC the results were MPTP block 66.8, MT1-MMP act inh inactive, SKN-1 block inactive, ATG4B inh inactive and Rh123 counter 79.2.
`CCc1cc2c(NCc3ccccc3)nc(C)nc2s1` gave MPTP block 91, MT1-MMP act inh inactive, SKN-1 block inactive, ATG4B inh inactive and Rh123 counter 65.
For Cc1c(OCC(=O)NCC2CCC(C(=O)O)CC2)ccc2c(-c3ccccc3)cc(=O)oc12 (stereo unspecified) the results were MPTP block inactive, MT1-MMP act inh inactive, SKN-1 block inactive and ATG4B inh inactive.
For CC(C)(O)/C=C/C[C@](C)(O)C1CC[C@]2(C)C1[C@H](O[C@H]1O[C@@H](CO)[C@H](O)[C@@H](O)[C@@H]1O)CC1[C@@]3(C)CC[C@H](O)C(C)(C)C3[C@@H](O)C[C@]12C (stereo partly specified) the results were MPTP block inactive, MT1-MMP act inh inactive, SKN-1 block inactive and ATG4B inh inactive.
CC(=O)N1CCN(c2ccc(NC(=O)c3ccc([N+](=O)[O-])cc3Cl)cc2)CC1 was read as MPTP block inactive, MT1-MMP act inh inactive, SKN-1 block inactive and ATG4B inh inactive.
For CN(C)CCCN(C(=O)c1ccc(C(=O)c2ccccc2)cc1)c1nc2ccc(F)cc2s1 the results were MPTP block inactive, MT1-MMP act inh inactive, SKN-1 block inactive and ATG4B inh inactive.
CC1CCCN(S(=O)(=O)c2ccc(C(=O)Nc3ccccc3-c3nc4ccccc4[nH]3)cc2)C1 (stereo unspecified) was read as MPTP block 90, MT1-MMP act inh inactive, SKN-1 block inactive, ATG4B inh inactive, Rh123 counter inactive, MPTP swell DR 7.2 and MPTP cs DR 4.2.
Screening CCSc1nnc(NC(=O)CSc2nc(CC)nc3c2c(=O)n(C)c(=O)n3C)s1 returned MPTP block 66, MT1-MMP act inh inactive, SKN-1 block inactive, ATG4B inh inactive, Rh123 counter inactive, MPTP swell DR inactive and MPTP cs DR inactive.
`CCc1ccc(N2C(=O)CN(Cc3ccc(OC)c(OC)c3)C2=S)cc1` gave MPTP block inactive, MT1-MMP act inh inactive, SKN-1 block inactive and ATG4B inh inactive.
For CCCC1(C(=O)OCC)NC(c2ccc(N(C)C)cc2)C2C(=O)N(c3ccc(OCC)cc3)C(=O)C21 (stereo unspecified) the results were MPTP block inactive, MT1-MMP act inh inactive, SKN-1 block inactive and ATG4B inh inactive.
For COc1cccc(NC(=S)NC(Cc2ccccc2)c2ccccc2)c1 (stereo unspecified) the results were MPTP block 57, MT1-MMP act inh inactive, SKN-1 block inactive and Rh123 counter 90.
Screening O=C(Nc1cccc(Cl)c1)c1ccccc1 returned MPTP block inactive, MT1-MMP act inh inactive, SKN-1 block inactive and ATG4B inh inactive.
For O=C(CNc1n[nH]c(=O)[nH]c1=O)N/N=C/C=C/c1ccccc1 the results were MPTP block inactive, MT1-MMP act inh inactive, SKN-1 block inactive and ATG4B inh inactive.
Oc1c(C=C2N=c3ccccc3=N2)sc(=S)n1-c1ccccc1 was read as MPTP block inactive, MT1-MMP act inh inactive, SKN-1 block inactive and ATG4B inh inactive.
`CCCCCCCCCCCC1=C(O)C(=O)C=C(O)C1=O` gave MPTP block inactive, MT1-MMP act inh inactive, SKN-1 block inactive and ATG4B inh inactive.
Screening COc1c(S(=O)(=O)N2CCCCC2)ccc2c(S(=O)(=O)N3CCCCC3)cccc12 returned MPTP block inactive, MT1-MMP act inh inactive, SKN-1 block inactive and ATG4B inh inactive.
Screening CC(CN(C)C)CN1c2ccccc2Sc2ccccc21 (stereo unspecified) returned MPTP block 77, MT1-MMP act inh inactive, SKN-1 block inactive, ATG4B inh inactive, Rh123 counter inactive, MPTP swell DR 7.1 and MPTP cs DR inactive.
`COc1ccc(/C=N/Nc2nnc(-c3ncc[nH]3)c3ccccc23)cc1` gave MPTP block inactive, MT1-MMP act inh inactive, SKN-1 block inactive and ATG4B inh inactive.
